# Calls of active or inactive are those of the source. The calls are words filed in the database; no cut-off is given here.
# How the values were obtained:
# [1] = target: GABA-A receptor; anion channel; test: Displacement of [3H]diazepam from rat cerebral cortex benzodiazepine receptor; type: tissue-based
# [2] = test system: Mus musculus; test: Agonist activity was evaluated by mouse pentylenetetrazole (PTZ) convulsant test; inactive to 10 mg/kg administered intravenously; type: functional, organism-based; design: dose 10 mg/kg
# [3] = test system: Mus musculus; test: Inverse agonist activity was evaluated by mouse pentylenetetrazole (PTZ) proconvulsant activity test; by peroral administration of 90 mg/kg convulsive dose of PTZ; inactive to 10 mg/kg administered intravenously; type: functional, organism-based
# [4] = test system: Mus musculus; test: Inverse agonist activity was evaluated by Mouse pentylenetetrazole (PTZ) proconvulsant activity test; by peroral administration of 90 mg/kg convulsive dose of PTZ; inactive to 10 mg/kg administered intravenously; type: functional, organism-based
# [5] = organism: Mus musculus; test: Activity in mouse pentylenetetrazole convulsant test.; type: functional
# Summary of the method: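 Male mice, 8-16 per group. Test compound dosed orally 1 h before sc PTZ, either a convulsive 125 mg/kg (protection) or a subconvulsive 75 or 90 mg/kg (potentiation). Animals were watched 2 h for tonic convulsions and death. ED50 came from probit analysis.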
# [6] = test system: Mus musculus; test: Inverse agonist activity was evaluated by mouse pentylenetetrazole (PTZ) proconvulsant activity test; by administering 75 mg/kg convulsive dose of PTZ, 1 hr after oral administration of test compound; type: functional
# Summary of the method: (§1)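 Male mice, 8-16 per group. Test compound given po, followed 1 h later by a subconvulsive dose of PTZ (75 mg/kg sc). Tonic convulsions and death were scored over a 2-h observation.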
# [7] = test system: Mus musculus; test: Inverse agonist activity was evaluated by mouse pentylenetetrazole (PTZ) proconvulsant activity test; by peroral administration of 90 mg/kg convulsive dose of PTZ.; type: functional; details: route oral
# [8] = test system: Mus musculus; test: Inverse agonist activity was evaluated by Mouse pentylenetetrazole (PTZ) proconvulsant activity test; by administering 75 mg/kg convulsive dose of PTZ, 1 hr after oral administration of test compound; type: functional; summary of the method: as §1
# [9] = test system: Mus musculus; test: Agonist activity was evaluated by mouse pentylenetetrazole (PTZ) convulsant test after p.o. administration; details: po
# [10] = test system: Mus musculus; test: Inverse agonist activity was evaluated by Mouse pentylenetetrazole (PTZ) proconvulsant activity test; by peroral administration of 90 mg/kg convulsive dose of PTZ.; type: functional; details: route oral
# [11] = test system: Mus musculus; test: Inverse agonist activity was evaluated by Mouse pentylenetetrazole (PTZ) proconvulsant activity test at 28.18 mg/kg by administering 75 mg/kg convulsive dose of PTZ, 1 hr after oral administration of test compound; type: functional; summary of the method: as §1
# [12] = test system: Mus musculus; test: Inverse agonist activity was evaluated by Mouse pentylenetetrazole (PTZ) proconvulsant activity test; at 7.7-119.81 mg/kg by peroral administration of 90 mg/kg convulsive dose of PTZ.; type: functional; details: route oral
# [13] = test system: Mus musculus; test: Inverse agonist activity was evaluated by Mouse pentylenetetrazole (PTZ) proconvulsant activity test at 25.87-58.54 mg/kg by administering 75 mg/kg convulsive dose of PTZ, 1 hr after oral administration of test compound; type: functional; summary of the method: as §1
# [14] = test system: Mus musculus; test: Inverse agonist activity was evaluated by Mouse pentylenetetrazole (PTZ) proconvulsant activity test at 14.6-34.51 mg/kg by peroral administration of 90 mg/kg convulsive dose of PTZ.; type: functional; details: route oral
# [15] = test system: Mus musculus; test: Inverse agonist activity was evaluated by Mouse pentylenetetrazole (PTZ) proconvulsant activity test at 22.39-75 mg/kg by peroral administration of 90 mg/kg convulsive dose of PTZ.; type: functional; details: route oral
# [16] = test system: Mus musculus; test: Inverse agonist activity was evaluated by Mouse pentylenetetrazole (PTZ) proconvulsant activity test at 50 mg/kg by administering 75 mg/kg convulsive dose of PTZ, 1 hr after oral administration of test compound; type: functional; summary of the method: as §1
# [17] = test system: Mus musculus; test: Inverse agonist activity was evaluated by mouse pentylenetetrazole (PTZ) proconvulsant activity test; by administering 75 mg/kg convulsive dose of PTZ, 1 hr after oral administration of test compound; In active to 10 iv; type: functional, organism-based; design: dose 75 mg/kg; summary of the method: as §1
# [18] = test system: Mus musculus; test: Inverse agonist activity was evaluated by mouse pentylenetetrazole (PTZ) proconvulsant activity test at 6.7-16.7 mg/kg by peroral administration of 90 mg/kg convulsive dose of PTZ; type: functional; details: route oral
# [19] = test system: Mus musculus; test: Inverse agonist activity was evaluated by Mouse pentylenetetrazole (PTZ) proconvulsant activity test at 11.71-22.28 mg/kg by administering 75 mg/kg convulsive dose of PTZ, 1 hr after oral administration of test compound; type: functional; summary of the method: as §1
# [20] = test system: Mus musculus; test: Inverse agonist activity was evaluated by Mouse pentylenetetrazole (PTZ) proconvulsant activity test; at 3.64-18.28 mg/kg by peroral administration of 90 mg/kg convulsive dose of PTZ.; type: functional; details: route oral
# [21] = test system: Mus musculus; test: Inverse agonist activity was evaluated by mouse pentylenetetrazole (PTZ) proconvulsant activity test at 10 mg/kg by peroral administration of 90 mg/kg convulsive dose of PTZ.; type: functional
# [22] = test system: Mus musculus; test: Inverse agonist activity was evaluated by Mouse pentylenetetrazole (PTZ) proconvulsant activity test 9.76-20.68 mg/kg by peroral administration of 90 mg/kg convulsive dose of PTZ.; type: functional; details: route oral
# [23] = test system: Mus musculus; test: Inverse agonist activity was evaluated by Mouse pentylenetetrazole (PTZ) proconvulsant activity test at 4.54-12.28 mg/kg by administering 75 mg/kg convulsive dose of PTZ, 1 hr after oral administration of test compound; type: functional; summary of the method: as §1
# [24] = test system: Mus musculus; test: Inverse agonist activity was evaluated by Mouse pentylenetetrazole (PTZ) proconvulsant activity test at 3.53-11.93 mg/kg by peroral administration of 90 mg/kg convulsive dose of PTZ.; type: functional; details: route oral
Compound,Ki [1],ED50 [5],other results
Clc1cccc2c1ncc1[nH]c(-c3ccon3)nc12,524 nM,–,ED50 [2]: inactive; Animals affected [3]: inactive
c1cc(-c2nc3c4c(ncc3[nH]2)CCCCC4)no1,5.2 nM,–,ED50 [2]: inactive; Animals affected [4]: inactive
Cc1cc(-c2nc3c4c(ncc3[nH]2)CCCC4)on1,2.2 nM,8.12 mg/kg,–
COc1ccc2[nH]cc3nc(-c4cc(C)no4)nc-3c2c1,0.9 nM,21.6 mg/kg,–
Cc1cc(-c2nc3c(cnc4cccc(Cl)c43)[nH]2)on1,13.7 nM,8.53 mg/kg,–
c1cc(-c2nc3c4c(ncc3[nH]2)CCC4)no1,5.3 nM,–,ED50 [6]: 9.22 mg/kg; ED50 [7]: 4.72 mg/kg
COc1ccc2c3nc(-c4cc(C)no4)nc-3c[nH]c2c1,9.5 nM,–,ED50 [2]: inactive; ED50 [8]: 46.2 mg/kg; Animals affected [4]: inactive
Cc1cc(-c2nc3c4c(ncc3[nH]2)CCOC4)on1,3.3 nM,11.2 mg/kg,–
CN1C(=O)CN=C(c2ccccc2)c2cc(Cl)ccc21 [DIAZEPAM],–,–,ED50 [9]: 0.67 mg/kg
O=C1C2C=Nc3ccccc3C2=NN1c1ccccc1 (stereo not given) [CGS-8216],–,–,ED50 [8]: 25 mg/kg
Clc1ccc(-c2nc3c(cnc4ccccc43)[nH]2)cc1,270 nM,–,–
Cc1cc(-c2nc3c(cnc4ccccc43)[nH]2)on1,0.9 nM,5.89 mg/kg,–
c1cc(-c2nc3c[nH]c4c(c-3n2)COCC4)no1,2.7 nM,–,ED50 [8]: 25 mg/kg; ED50 [10]: 19.6 mg/kg
c1ccc(-c2nc3c(cnc4ccccc43)[nH]2)cc1,22 nM,–,–
Cc1cc(-c2nc3c(cnc4c(Cl)cccc43)[nH]2)on1,–,–,ED50 [2]: inactive; Animals affected [4]: inactive
Fc1ccc2[nH]cc3nc(-c4ccon4)nc-3c2c1,0.8 nM,–,ED50 [11]: 64.1 mg/kg; ED50 [12]: 16.5 mg/kg
Cc1cc(-c2nc3c4c(ncc3[nH]2)CCC4)on1,14.6 nM,5.97 mg/kg,–
c1cc(-c2nc3c4c(ncc3[nH]2)CCCC4)no1,1.2 nM,–,ED50 [2]: inactive; Animals affected [3]: inactive
Cc1cc(-c2nc3c(cnc4cc(F)ccc43)[nH]2)on1,1.4 nM,5.15 mg/kg,–
c1ccc2c(c1)ncc1[nH]c(-c3ccno3)nc12,1 nM,–,ED50 [2]: inactive; ED50 [8]: 1.94 mg/kg; ED50 [4]: inactive

Compound,Ki [1],ED50 [5],other results
c1csc(-c2nc3c[nH]c4ccccc4c-3n2)c1,1.7 nM,–,–
Fc1cccc2[nH]cc3nc(-c4ccon4)nc-3c12,3.4 nM,–,ED50 [13]: 35.7 mg/kg; ED50 [14]: 21.2 mg/kg
Cc1cc(-c2nc3c4c(ncc3[nH]2)CCCCC4)on1,15.6 nM,12.4 mg/kg,–
COc1ccc2[nH]cc3nc(-c4ccon4)nc-3c2c1,0.5 nM,–,ED50 [15]: 31.5 mg/kg; Animals affected [16]: 25%
Cc1cc(-c2nc3c(cnc4cc(Cl)ccc43)[nH]2)on1,18.8 nM,29.8 mg/kg,–
c1ccc2c(c1)ncc1[nH]c(-c3ccon3)nc12,0.6 nM,–,ED50 [17]: inactive; ED50 [18]: 10.1 mg/kg
CCc1cc(-c2nc3c(cnc4ccccc43)[nH]2)on1,1.2 nM,13.5 mg/kg,–
COc1ccc2c3nc(-c4ccon4)nc-3c[nH]c2c1,7.2 nM,–,ED50 [19]: 16.2 mg/kg; ED50 [20]: 8.77 mg/kg
Cc1cc(-c2nc3c(cnc4ccc(F)cc43)[nH]2)on1,1.1 nM,5.41 mg/kg,–
Cc1cc(-c2nc3c(cnc4c(F)cccc43)[nH]2)on1,302 nM,–,ED50 [2]: inactive
Cc1cc(-c2nc3c(cnc4ccccc43)[nH]2)cs1,4.5 nM,–,–
Cc1cc(-c2nc3c(cnc4ccccc43)[nH]2)no1,0.9 nM,16.4 mg/kg,–
Fc1cccc2c1ncc1[nH]c(-c3ccon3)nc12,40 nM,–,Animals affected [21]: 37.5%
Fc1ccc2c3nc(-c4ccon4)nc-3c[nH]c2c1,0.9 nM,39.9 mg/kg,–
Cc1cc(-c2nc3c(cnc4ccc(Cl)cc43)[nH]2)on1,0.5 nM,10.6 mg/kg,–
CCc1cc(-c2nc3c(cnc4ccccc43)[nH]2)no1,1.1 nM,19.2 mg/kg,–
Clc1ccc2[nH]cc3nc(-c4ccon4)nc-3c2c1,0.8 nM,–,ED50 [22]: 14.2 mg/kg; Animals affected [16]: 25%
Cc1cc(-c2nc3c(cnc4cccc(F)c43)[nH]2)on1,4.9 nM,4.86 mg/kg,–
Clc1cccc2[nH]cc3nc(-c4ccon4)nc-3c12,7.8 nM,–,ED50 [23]: 7.21 mg/kg; ED50 [24]: 5.95 mg/kg
Clc1ccc2c3nc(-c4ccon4)nc-3c[nH]c2c1,3.5 nM,27.2 mg/kg,–

# Reference: ChEMBL document CHEMBL1129239, “Synthesis and structure--activity relationships of fused imidazopyridines: a new series of benzodiazepine receptor ligands” (J Med Chem, 1996)
